According to publication PMC8821119 (Clinical breast cancer, 2021):
Values joined by “and” are separate entries in the source; they are usually repeats but may differ in a detail not shown here. Identical values can stand only once.

Columns and labels:
T47D:PKCα cells = assay: Secondary mammosphere formation assay; type: cell-based; conditions: 7 days
Method in brief: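 T47D cells electroporated with a PKCα plasmid; G418-resistant clone F2 was chosen for PKCα overexpression on Western blot and STR-authenticated as T47D. Secondary mammosphere cultures were treated with test compound (30 nM), alone or with a γ-secretase inhibitor (5 μM), at pilot-chosen concentrations. Mammospheres counted after 7 days; 3 independent experiments, mean ± standard deviation.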

plasma protein = conditions: cited from earlier work
Notch1 cleavage = conditions: cited from earlier work
[1] = system: ER+ metastatic breast cancer; assay: Phase Ib trial: clinical response; type: in vivo, human; conditions: RO4929097 with exemestane
[2] = system: patients with ER+ metastatic breast cancer; parameters: species or system human; conditions: in vivo
clinical = conditions: human, in vivo
[3] = system: early stage ERα+ breast cancer patients; conditions: short-term MK0752 added to letrozole or tamoxifen, neo-adjuvant; cited from earlier work
[4] = system: PKCα-overexpressing, Notch4-positive ER+ cells; conditions: reverses endocrine resistance; cited from earlier work
[5] = system: HER2-enriched breast cancer; conditions: cited from earlier work

For `C[C@]12CC[C@@H]3c4ccc(O)cc4C[C@@H](CCCCCCCCC[S+]([O-])CCCC(F)(F)C(F)(F)F)[C@H]3[C@@H]1CC[C@@H]2O` (some centres unmarked) [fulvestrant, reference compound], the “Mammosphere sensitivity to single agent” value (T47D:PKCα cells; fulvestrant alone (30 nM)) was “partially sensitive”.

In the case of `C=C1C[C@@H]2[C@H](CC[C@]3(C)C(=O)CC[C@@H]23)[C@@]2(C)C=CC(=O)C=C12` [exemestane, reference compound], the Protein-bound (plasma protein) is given as 90%.

In the case of `CC(C)(C(=O)NCC(F)(F)C(F)(F)F)C(=O)N[C@@H]1C(=O)Nc2ccccc2-c2ccccc21` [RO4929097], the “IC50s observed by the authors earlier” value (Notch1 cleavage) is given as “nanomolar range”, the IC50 (Notch1 cleavage; read-out: in vitro IC50 in cell-based assays for Notch1 cleavage) is given as 5 nM and the Mammosphere numbers (T47D:PKCα cells; RO4929097 alone (5 μM)) is given as “significantly decreased mammosphere numbers”. The “Complete responses (CR)” value [1] was “No complete responses”, the “Patients with stable disease for ≥ 6 months” value [1] was “Twenty” and the “Total clinical benefit rate (CR+PR+SD ≥ 6 months)” value [1] was 20%. The “Partial response (PR), number of patients” value ([1]; 14 evaluable patients) was “one”, the “Progressive disease, number of patients” value ([1]; 14 evaluable patients) was 7 and 6 and the “Stable disease (SD), number of patients” value ([1]; 14 evaluable patients) was 6 and 7. For the same compound, the “Estimated overall survival (OS) at 6 months” value ([1]; interval 60–100%) was 79%, the “Dose-Limiting Toxicity (DLT) observed” value [2] was “Rash” and the Plasma protein binding (plasma protein) was “highly plasma protein-bound”. For the same compound, the “Drug levels six days after dosing” value (clinical) was “nearly unquantifiable levels”, the AUC(0-t) (clinical; po, 20 mg) was 4550 ng·h/mL and the “Clearance mean (±st dev)” value (clinical; po, 20 mg) was 2.3 (±1.5) L/hr. The Cmax (clinical; po, 20 mg) was 266 ng/mL, the Tmax (clinical; po, 20 mg) was 3 h and the half-life (clinical; po, 20 mg) was 26 h. For the same compound, the AUC(0-t) (clinical; po, 30 mg) was 7710 ng·h/mL, the “Clearance mean (±st dev)” value (clinical; po, 30 mg) was 2.1 (±0.3) L/hr and the Cmax (clinical; po, 30 mg) was 1050 ng/mL. For the same compound, the Tmax (clinical; po, 30 mg) was 0.5 h, the half-life (clinical; po, 30 mg) was 20.7 h and the AUC(0-t) (clinical; po, 45 mg) was 10400 ng·h/mL. The “Clearance mean (±st dev)” value (clinical; po, 45 mg) was 2.8 (±2.2) L/hr, the Cmax (clinical; po, 45 mg) was 1110 ng/mL and the “Tmax mean (range)” value (clinical; po, 45 mg) was 1.5 (1–2) hr. For the same compound, the half-life (clinical; po, 45 mg) was 23.1 h, the AUC(0-t) (clinical; po, 90 mg) was 21100 ng·h/mL and the “Clearance mean (±st dev)” value (clinical; po, 90 mg) was 2.8 L/h. The Cmax (clinical; po, 90 mg) was 2080 ng/mL, the Tmax (clinical; po, 90 mg) was 4.3 h and the half-life (clinical; po, 90 mg) was 13.6 h. The AUC(0-t) (clinical; po, 140 mg) was 19700 ng·h/mL, the “Clearance mean (±st dev)” value (clinical; po, 140 mg) was 2.6 (±0.2) L/hr and the Cmax (clinical; po, 140 mg) was 1330 ng/mL. For the same compound, the half-life (clinical; po, 140 mg) was 33.4 h.

In the case of `O=C(O)CC[C@H]1CC[C@@](c2cc(F)ccc2F)(S(=O)(=O)c2ccc(Cl)cc2)CC1` [MK0752], the “Ki67 expression in tumors” value [3] is given as “significantly affected Ki67 expression” and the Toxicity [3] is given as “no significant toxicity”.

For `O=S1(=O)N[C@@]2(CN1CC(F)(F)F)[C@@H]1CC[C@H]2Cc2ccc(/C=C/CN3CCC(C(F)(F)F)CC3)cc2C1` [MRK003], the “Tumor response and toxicity” value [4] is listed as “causes tumor regression without significant toxicity”, the “Effect on tumor volume” value ([5]; MRK003 alone) is listed as “virtually no effect on tumor volume” and the Tumor recurrence ([5]; MRK003 in combination with trastuzumab) is listed as “abrogated tumor recurrence”.
